Test results published in ChEMBL document CHEMBL1159121, “Synthesis, in vitro structure-activity relationship, and in vivo studies of 2-arylthiazolidine-4-carboxylic acid amides as anticancer agents” (Bioorg Med Chem, 2010).

Columns and labels:
SNB-19 = experiment: Growth inhibition of human SNB19 cells; format: functional
OVCAR-8 = experiment: Growth inhibition of human OVCAR8 cells; format: functional
OVCAR-5 = experiment: Growth inhibition of human OVCAR5 cells; format: functional
OVCAR-4 = experiment: Growth inhibition of human OVCAR4 cells; format: functional
LOX IMVI = experiment: Growth inhibition of human LOXIMVI cells; format: functional
SK-OV-3 = experiment: Growth inhibition of human SKOV3 cells; format: functional
PC-3 = experiment: Growth inhibition of human PC3 cells; format: functional
SF-539 = experiment: Growth inhibition of human SF539 cells; format: functional
RXF 393 = experiment: Growth inhibition of human RXF393 cells; format: functional
COLO 205 = experiment: Growth inhibition of human COLO205 cells; format: functional
MOLT-4 = experiment: Growth inhibition of human MOLT4 cells; format: functional
HT-29 = experiment: Growth inhibition of human HT-29 cells; format: functional
[1] = Growth inhibition of human […] cells; format: functional
[2] = Cytotoxicity against human fibroblasts after 48 hrs by SRB assay; format: cell-based; conditions: Fibroblast
Summary of the method: (§1)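 Melanoma lines and control fibroblasts grown at 37 °C, 5% CO2, then exposed to a wide concentration range for 48 h in round-bottom 96-well plates. Fixed with 10% TCA, stained with SRB, protein read at 560 nm. IC50 (50% growth inhibition versus untreated) obtained by nonlinear regression.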

TK-10 = experiment: Growth inhibition of human TK10 cells; format: functional
HCC 2998 = experiment: Growth inhibition of human HCC2998 cells; format: functional
NCI-H322M = experiment: Growth inhibition of human NCI-H322M cells; format: functional
A498 = experiment: Growth inhibition of human A498 cells; format: functional
SK-MEL-28 = experiment: Growth inhibition of human SK-MEL-28 cells; format: functional
SK-MEL-5 = experiment: Growth inhibition of human SK-MEL-5 cells; format: functional
HCT-116 = experiment: Growth inhibition of human HCT116 cells; format: functional
CCRF-CEM = experiment: Growth inhibition of human CCRF-CEM cells; format: functional
[3] = Antiproliferative activity against human WM164 cells after 48 hrs by SRB assay; format: functional, cell-based; conditions: WM164, 48 h; summary of the method: as §1
SNB-75 = experiment: Growth inhibition of human SNB75 cells; format: functional
HL-60(TB) = experiment: Growth inhibition of human HL-60(TB) cells; format: functional
UO-31 = experiment: Growth inhibition of human UO31 cells; format: functional
[4] = Growth inhibition of human Hs 578T cells; format: functional
U-251 = experiment: Growth inhibition of human U251 cells; format: functional
ACHN = experiment: Growth inhibition of human ACHN cells; format: functional
MDA-MB-435 = experiment: Growth inhibition of human MDA-MB-435 cells; format: functional
MDA-MB-231 = experiment: Growth inhibition of human MDA-MB-231 cells; format: functional
NCI-H226 = experiment: Growth inhibition of human NCI-H226 cells; format: functional
EKVX = experiment: Growth inhibition of human EKVX cells; format: functional
HOP-62 = experiment: Growth inhibition of human HOP62 cells; format: functional
DU-145 = experiment: Growth inhibition of human DU145 cells; format: functional
NCI/ADR-RES = experiment: Growth inhibition of human NCI/ADR-RES cells; format: functional
UACC-62 = experiment: Growth inhibition of human UACC62 cells; format: functional
786-0 = experiment: Growth inhibition of human 786-0 cells; format: functional
IGROV-1 = experiment: Growth inhibition of human IGROV1 cells; format: functional
NCI-H23 = experiment: Growth inhibition of human NCI-H23 cells; format: functional
RH7777 = experiment: Cytotoxicity against rat RH7777 cells after 96 hrs by SRB assay; format: cell-based; conditions: RH7777, 96 h
Summary of the method: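 Prostate lines in RPMI1640/10% FBS; RH7777 in DMEM/10% FBS. Cells TCA-fixed, stained with 0.4% SRB, absorbance read at 540 nm. IC50 from nonlinear regression of % survival against concentration.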

[5] = read-out: LC50 (the source's name)

Q: For `CCCCCCCCCCCCCCCCNC(=O)[C@@H]1CSC(c2ccc(NC(C)=O)cc2)N1` (mixture of isomers), which GI50 (SNB-19) is on record?
A: 0.19 µM

Q: What about the TGI (SNB-19) of the same molecule?
A: 0.4 µM

Q: What about the CC50 (SNB-19; [5]) of the same molecule?
A: 0.82 µM

Q: And the GI50 (OVCAR-8)?
A: 0.28 µM

Q: What about the TGI (OVCAR-8) of the same molecule?
A: 0.73 µM

Q: And the CC50 (OVCAR-8; [5])?
A: > 100 µM

Q: What about the GI50 (OVCAR-5) of the same molecule?
A: 0.2 µM

Q: What about the TGI (OVCAR-5) of the same molecule?
A: 0.37 µM

Q: What about the CC50 (OVCAR-5; [5]) of the same molecule?
A: 0.67 µM

Q: And the GI50 (OVCAR-4)?
A: 0.23 µM

Q: And the TGI (OVCAR-4)?
A: 0.49 µM

Q: And the CC50 (OVCAR-4; [5])?
A: 0.12 µM

Q: What about the GI50 (LOX IMVI) of the same molecule?
A: 0.14 µM

Q: What about the TGI (LOX IMVI) of the same molecule?
A: 0.3 µM

Q: And the CC50 (LOX IMVI; [5])?
A: 0.83 µM

Q: And the GI50 (SK-OV-3)?
A: 0.38 µM

Q: What about the TGI (SK-OV-3) of the same molecule?
A: 1.13 µM

Q: And the CC50 (SK-OV-3; [5])?
A: 3.48 µM

Q: And the GI50 (PC-3)?
A: 0.17 µM

Q: What about the TGI (PC-3) of the same molecule?
A: 0.34 µM

Q: And the CC50 (PC-3; [5])?
A: 0.64 µM

Q: What about the GI50 (SF-539) of the same molecule?
A: 0.26 µM

Q: What about the TGI (SF-539) of the same molecule?
A: 0.7 µM

Q: What about the CC50 (SF-539; [5]) of the same molecule?
A: 2.81 µM

Q: What about the GI50 (RXF 393) of the same molecule?
A: 0.2 µM

Q: And the TGI (RXF 393)?
A: 0.35 µM

Q: And the CC50 (RXF 393; [5])?
A: 0.62 µM

Q: And the GI50 (COLO 205)?
A: 1.91 µM

Q: And the CC50 (COLO 205; [5])?
A: > 100 µM

Q: What about the GI50 (MOLT-4) of the same molecule?
A: 0.15 µM

Q: And the TGI (MOLT-4)?
A: 0.34 µM

Q: What about the CC50 (MOLT-4; [5]) of the same molecule?
A: 0.79 µM

Q: What about the GI50 (HT-29) of the same molecule?
A: 0.23 µM

Q: What about the TGI (HT-29) of the same molecule?
A: 0.48 µM

Q: And the CC50 (HT-29; [5])?
A: 1.09 µM

Q: And the GI50 [1]?
A: 0.22 µM

Q: What about the TGI [1] of the same molecule?
A: 0.56 µM

Q: What about the CC50 [1, 5] of the same molecule?
A: > 100 µM

Q: What about the IC50 [2] of the same molecule?
A: 16 µM

Q: What about the GI50 (TK-10) of the same molecule?
A: 0.65 µM

Q: And the TGI (TK-10)?
A: 2.11 µM

Q: What about the CC50 (TK-10; [5]) of the same molecule?
A: 5.4 µM

Q: What about the GI50 (HCC 2998) of the same molecule?
A: 0.44 µM

Q: What about the TGI (HCC 2998) of the same molecule?
A: 1.81 µM

Q: And the CC50 (HCC 2998; [5])?
A: 4.58 µM

Q: And the GI50 (NCI-H322M)?
A: 0.28 µM

Q: And the TGI (NCI-H322M)?
A: 0.85 µM

Q: What about the CC50 (NCI-H322M; [5]) of the same molecule?
A: 3.22 µM

Q: What about the GI50 (A498) of the same molecule?
A: 0.94 µM

Q: What about the TGI (A498) of the same molecule?
A: 2.2 µM

Q: And the CC50 (A498; [5])?
A: 4.97 µM

Q: And the GI50 (SK-MEL-28)?
A: 0.13 µM

Q: What about the TGI (SK-MEL-28) of the same molecule?
A: 0.26 µM

Q: And the CC50 (SK-MEL-28; [5])?
A: 0.52 µM

Q: What about the GI50 (SK-MEL-5) of the same molecule?
A: 0.75 µM

Q: What about the TGI (SK-MEL-5) of the same molecule?
A: 2.13 µM

Q: What about the CC50 (SK-MEL-5; [5]) of the same molecule?
A: 5.13 µM

Q: What about the GI50 (HCT-116) of the same molecule?
A: 0.18 µM

Q: What about the TGI (HCT-116) of the same molecule?
A: 0.33 µM

Q: And the CC50 (HCT-116; [5])?
A: 0.6 µM

Q: And the GI50 (CCRF-CEM)?
A: 0.12 µM

Q: And the TGI (CCRF-CEM)?
A: 0.4 µM

Q: And the CC50 (CCRF-CEM; [5])?
A: 13 µM

Q: What about the IC50 [3] of the same molecule?
A: 1.1 µM

Q: And the GI50 (SNB-75)?
A: 0.18 µM

Q: What about the TGI (SNB-75) of the same molecule?
A: 0.33 µM

Q: And the CC50 (SNB-75; [5])?
A: 0.58 µM

Q: And the GI50 (HL-60(TB))?
A: 0.17 µM

Q: And the TGI (HL-60(TB))?
A: 0.37 µM

Q: And the CC50 (HL-60(TB); [5])?
A: 0.79 µM

Q: What about the GI50 (UO-31) of the same molecule?
A: 0.19 µM

Q: And the TGI (UO-31)?
A: 0.34 µM

Q: What about the CC50 (UO-31; [5]) of the same molecule?
A: 6.1 µM

Q: What about the GI50 [4] of the same molecule?
A: 0.18 µM

Q: What about the TGI [4] of the same molecule?
A: 0.38 µM

Q: What about the CC50 [4, 5] of the same molecule?
A: 0.78 µM

Q: And the GI50 (U-251)?
A: 0.18 µM

Q: What about the TGI (U-251) of the same molecule?
A: 0.33 µM

Q: What about the CC50 (U-251; [5]) of the same molecule?
A: 0.62 µM

Q: What about the GI50 (ACHN) of the same molecule?
A: 0.21 µM

Q: What about the TGI (ACHN) of the same molecule?
A: 0.47 µM

Q: And the CC50 (ACHN; [5])?
A: 1.1 µM

Q: And the GI50 (MDA-MB-435)?
A: 0.15 µM

Q: What about the TGI (MDA-MB-435) of the same molecule?
A: 0.3 µM

Q: What about the CC50 (MDA-MB-435; [5]) of the same molecule?
A: 0.6 µM

Q: And the GI50 (MDA-MB-231)?
A: 0.18 µM

Q: And the TGI (MDA-MB-231)?
A: 0.32 µM

Q: What about the CC50 (MDA-MB-231; [5]) of the same molecule?
A: 0.59 µM

Q: What about the GI50 (NCI-H226) of the same molecule?
A: 0.23 µM

Q: What about the TGI (NCI-H226) of the same molecule?
A: 0.39 µM

Q: What about the CC50 (NCI-H226; [5]) of the same molecule?
A: 0.69 µM

Q: What about the GI50 (EKVX) of the same molecule?
A: 0.3 µM

Q: And the TGI (EKVX)?
A: 0.88 µM

Q: And the CC50 (EKVX; [5])?
A: 4.11 µM

Q: And the GI50 (HOP-62)?
A: 0.2 µM

Q: What about the TGI (HOP-62) of the same molecule?
A: 0.38 µM

Q: What about the CC50 (HOP-62; [5]) of the same molecule?
A: 0.7 µM

Q: What about the GI50 (DU-145) of the same molecule?
A: 0.27 µM

Q: And the TGI (DU-145)?
A: 0.63 µM

Q: And the CC50 (DU-145; [5])?
A: 2.15 µM

Q: And the GI50 (NCI/ADR-RES)?
A: 0.25 µM

Q: What about the TGI (NCI/ADR-RES) of the same molecule?
A: 0.52 µM

Q: What about the CC50 (NCI/ADR-RES; [5]) of the same molecule?
A: 0.17 µM

Q: And the GI50 (UACC-62)?
A: 1.08 µM

Q: What about the TGI (UACC-62) of the same molecule?
A: 2.33 µM

Q: What about the CC50 (UACC-62; [5]) of the same molecule?
A: 50.2 µM

Q: And the GI50 (786-0)?
A: 0.22 µM

Q: And the TGI (786-0)?
A: 0.42 µM

Q: What about the CC50 (786-0; [5]) of the same molecule?
A: 0.77 µM

Q: What about the GI50 (IGROV-1) of the same molecule?
A: 0.17 µM

Q: And the TGI (IGROV-1)?
A: 0.34 µM

Q: What about the CC50 (IGROV-1; [5]) of the same molecule?
A: 0.65 µM

Q: What about the GI50 (NCI-H23) of the same molecule?
A: 0.32 µM

Q: What about the TGI (NCI-H23) of the same molecule?
A: 1.05 µM

Q: And the CC50 (NCI-H23; [5])?
A: 4.86 µM

Q: What about the IC50 (RH7777) of the same molecule?
A: 6.8 µM
